ChEMBL document CHEMBL3585274, “Antiviral Activity of Diterpene Esters on Chikungunya Virus and HIV Replication” (J Nat Prod, 2015)
pEC50: −log10 of the molar value.

Assays:
[1] = system: Chikungunya virus; assay: Antiviral activity against chikungunya virus Indian ocean strain 899 infected in Vero cells assessed as virus-induced cytopathic effect after 6 to 7 days; format: functional, cell-based; conditions: Indian ocean strain 899, Vero
[2] = Selectivity index, CC50 for african green monkey Vero cells to EC50 for chikungunya virus Indian ocean strain 899; format: toxicity, cell-based; conditions: read-out: Ratio CC50/EC50
[3] = system: Human immunodeficiency virus 1; assay: Antiviral activity against HIV1 3B infected in MT4 cells assessed as cell viability after 5 days by MTT assay; format: functional, organism-based; conditions: Human immunodeficiency virus 1, 3B, MT4, 120 h
Procedure, shortened: (§1)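 MT-4 cells ([…] cells/mL suspension) infected with HIV-1 IIIB or HIV-2 ROD at 100−300 CCID50, with mock-infected wells run in parallel. Serial 5-fold compound dilutions in triplicate wells. Viability by MTT after 5 days, absorbance at 540 and 690 nm, median OD of three wells. Median ± median absolute deviation from ≥3 independent assays.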

[4] = Selectivity index, CC50 for african green monkey Vero cells to EC50 for HIV1 3B; format: toxicity, cell-based; conditions: read-out: Ratio CC50/EC50
Procedure, shortened: (§2)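 SI = CC50 in Vero cells ÷ EC50 against HIV-1 IIIB or HIV-2 ROD. CC50 is the 50% antimetabolic concentration from MTS dose−response in Vero. EC50 is from the MT-4/MTT 5-day antiviral assay.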

[5] = system: Human immunodeficiency virus 2; assay: Antiviral activity against HIV2 ROD infected in MT4 cells assessed as cell viability after 5 days by MTT assay; format: functional, organism-based; conditions: Human immunodeficiency virus 2, ISOLATE ROD, MT4, 120 h; procedure, shortened: as §1
[6] = Selectivity index, CC50 for african green monkey Vero cells to EC50 for HIV2 ROD; format: toxicity, cell-based; conditions: read-out: Ratio CC50/EC50; procedure, shortened: as §2

SMILES	pEC50 [1]	selectivity ratio [2]	pEC50 [3]	selectivity ratio [4]	pEC50 [5]	selectivity ratio [6]
COc1cc(CC(=O)OCC2=C[C@H]3[C@@H]4C(C)(C)[C@]4(OC(C)=O)[C@H](OC(=O)Cc4ccccc4)[C@@H](C)[C@]3(O)[C@@H]3C=C(C)C(=O)[C@@]3(O)C2)ccc1O	5.77	14.2	6.12	23	7.10	
CC(=O)O[C@@H]1[C@@H](C)[C@@]2(O)[C@@H](C=C(CO)C[C@]3(O)C(=O)C(C)=C[C@@H]23)[C@@H]2C(C)(C)[C@]12OC(C)=O	5.03	4.2	5.32	> 59	6.00	
CCCCCCCCCC(=O)O[C@@H]1[C@@H](C)[C@@]2(O)[C@@H](C=C(CO)C[C@@]3(O)C(=O)C(C)=C[C@@H]23)[C@@H]2C(C)(C)[C@]12OC(=O)CCCCCCCCC	5.82	2.2	< 4.80		< 4.80	
CC(=O)O[C@@]12[C@H](O)[C@@H](C)[C@@]3(O)[C@@H](C=C(CO)C[C@]4(O)C(=O)C(C)=C[C@@H]34)[C@@H]1C2(C)C	< 3.76		< 3.66	1	4.00	
CC1=C[C@]23C(=O)[C@@H](C=C(COC(=O)c4ccccc4)[C@@H](O)[C@]2(O)[C@H]1OC(=O)c1ccccc1)[C@H]1[C@@H](C[C@H]3C)C1(C)C	5.92	6.4	7.57	3400	8.05	
CCCCCCCCCCCCCC(=O)O[C@@H]1[C@@H](C)[C@@]2(O)[C@@H](C=C(CO)C[C@@]3(O)C(=O)C(C)=C[C@@H]23)[C@@H]2C(C)(C)[C@]12OC(C)=O		1.9	< 4.74		< 4.77	
CCCC(=O)O[C@@H]1[C@@H](C)[C@@]2(O)[C@@H](C=C(CO)C[C@]3(O)C(=O)C(C)=C[C@@H]23)[C@@H]2C(C)(C)[C@]12OC(=O)CCC	5.74	2.1	7.10	3160	7.85	
CC(=O)O[C@@H]1[C@@H](C)[C@@]2(O)[C@@H](C=C(CO)C[C@]3(O)C(=O)C(C)=C[C@@H]23)[C@@H]2C(C)(C)[C@]12O	< 3.61	0.8	< 3.51	> 1	< 3.51	
CCCCCCCCCC(=O)O[C@@H]1[C@@H](C)[C@@]2(O)[C@@H](C=C(CO)C[C@]3(O)C(=O)C(C)=C[C@@H]23)[C@@H]2C(C)(C)[C@]12O	5.31	1.5	5.31	4	5.70	
CCCC(=O)O[C@@]12[C@H](O)[C@@H](C)[C@@]3(O)[C@@H](C=C(CO)C[C@]4(O)C(=O)C(C)=C[C@@H]34)[C@@H]1C2(C)C	4.70	12.3	3.91	> 3	4.60	
CCCCCCCCCC(=O)O[C@@]12[C@H](O)[C@@H](C)[C@@]3(O)[C@@H](C=C(CO)C[C@]4(O)C(=O)C(C)=C[C@@H]34)[C@@H]1C2(C)C	5.66	9.7	6.05	130	6.82	
CCCCCCCCCCCCCC(=O)O[C@@]12[C@H](O)[C@@H](C)[C@@]3(O)[C@@H](C=C(CO)C[C@]4(O)C(=O)C(C)=C[C@@H]34)[C@@H]1C2(C)C	6.00	9	6.62	107	7.11	
CCCCCC(=O)O[C@@H]1[C@@H](C)[C@@]2(O)[C@@H](C=C(CO)C[C@]3(O)C(=O)C(C)=C[C@@H]23)[C@@H]2C(C)(C)[C@]12OC(=O)CCCCC	5.49	1.8	8.15	2890	8.92	
CCCCCCCCCC(=O)O[C@@H]1[C@@H](C)[C@@]2(O)[C@@H](C=C(CO)C[C@]3(O)C(=O)C(C)=C[C@@H]23)[C@@H]2C(C)(C)[C@]12OC(=O)CCCCCCCCC	8.22	686	8.92	754	9.70	
C/C=C(\C)C(=O)O[C@@H]1[C@@H](C)[C@@]2(O)[C@@H](C=C(CO)C[C@]3(O)C(=O)C(C)=C[C@@H]23)[C@@H]2C(C)(C)[C@]12OC(=O)CCCCCCCCC	5.96	3.3	8.82	600	9.70	
CNc1ccccc1C(=O)O[C@@H]1[C@@H](C)[C@@]2(O)[C@@H](C=C(CO)C[C@]3(O)C(=O)C(C)=C[C@@H]23)[C@@H]2C(C)(C)[C@]12OC(C)=O	4.82	1.1	8.05	749	5.52	
CC(=O)OCC1=C[C@H]2[C@@H]3C(C)(C)[C@]3(OC(C)=O)[C@H](O)[C@@H](C)[C@]2(O)[C@@H]2C=C(C)C(=O)[C@@]2(O)C1	4.61	1.7	< 3.55	1	3.61	
CCCCCCCCC(=O)O[C@@H]1[C@@H](C)[C@@]2(O)[C@@H](C=C(COC(=O)Cc3ccc(O)c(OC)c3)C[C@]3(O)C(=O)C(C)=C[C@@H]23)[C@@H]2C(C)(C)[C@]12OC(=O)CCCCCCCC	6.22	3.7	7.44	483	8.40	
CC(=O)OCC1=C[C@H]2[C@@H]3C(C)(C)[C@]3(OC(C)=O)[C@H](OC(C)=O)[C@@H](C)[C@]2(O)[C@@H]2C=C(C)C(=O)[C@@]2(O)C1	4.49	2.2	4.56	> 9	5.18	
CCCC(=O)O[C@@H]1[C@@H](C)[C@@]2(O)[C@@H](C=C(C=O)C[C@]3(O)C(=O)C(C)=C[C@@H]23)[C@@H]2C(C)(C)[C@]12OC(=O)CCC	4.88	2.7	< 4.70		< 4.46	
CCCCCCCCCCCCCC(=O)O[C@@H]1[C@@H](C)[C@@]2(O)[C@@H](C=C(C=O)C[C@]3(O)C(=O)C(C)=C[C@@H]23)[C@@H]2C(C)(C)[C@]12OC(C)=O	6.15	5.9	5.48	5	5.92	
C/C=C(/C)C(=O)O[C@H]1C(C)=C[C@]23C(=O)[C@@H](C=C(CO)[C@@H](O)[C@]12O)[C@H]1[C@@H](C[C@H]3C)C1(C)C [INGENOL MEBUTATE]	4.64	2.3	7.77	7850	8.05	
CC1=C[C@]23C(=O)[C@@H](C=C(CO)[C@@H](O)[C@]2(O)[C@H]1O)[C@H]1[C@@H](C[C@H]3C)C1(C)C [INGENOL]	4.52	4.8	3.68	> 2	3.88	
CCCCCCCCCCCCCC(=O)O[C@@H]1[C@@H](C)[C@@]2(O)[C@@H](C=C(CO)C[C@]3(O)C(=O)C(C)=C[C@@H]23)[C@@H]2C(C)(C)[C@]12OC(C)=O [PHORBOL MYRISTATE ACETATE]		1960	9.05	220	9.15	
CC1=C[C@H]2[C@@]3(O)[C@H](C)[C@@H](O)[C@]4(O)[C@H]([C@@H]3C=C(CO)C[C@]2(O)C1=O)C4(C)C [PHORBOL]	< 3.46	> 1	< 3.46	> 1	< 3.46	
CC(=O)O[C@@]12C[C@@H](C)[C@@]3(O)[C@@H](C=C(CO)C[C@]4(O)C(=O)C(C)=C[C@@H]34)[C@@H]1C2(C)C [PROSTRATIN]	5.57	22.8	5.72	171	6.05	
C=C(C)[C@]12C[C@@H](C)[C@@]34O[C@](Cc5ccccc5)(O[C@@H]1[C@@H]3C=C(COC(=O)Cc1ccc(O)c(OC)c1)C[C@]1(O)C(=O)C(C)=C[C@@H]41)O2 [RESINIFERATOXIN]	5.74	2.3	4.59	8	4.65	
Cc1cn([C@H]2C[C@H](N=[N+]=[N-])[C@@H](CO)O2)c(=O)[nH]c1=O [ZIDOVUDINE]			5.15	3520	5.22	> 4180
